MT1-MMP txn act = MT1-MMP promoter reporter activation – cell-based, luciferase luminescence, primary screen; HT1080 MT1-MMP promoter luciferase reporter, overnight; stronger effect = higher value; activation factor at 10 µM; actives 0.16% (n = 86,000);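 active = activation factor of at least 2 for MT1-MMP transcription at 10 µM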
SF-1 act = activators of human SF-1, primary screen, cell-based, CHO-K1, Gal4-SF-1 LBD, luciferase luminescence; actives 1.9% (n = 65,000); activation, % at 10 µM; CHO-K1 Gal4-SF-1 LBD luciferase reporter; % increase over DMSO SF-1-specific signal; Steroidogenic factor 1 (Homo sapiens), Q13285; AID 522, 2006;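 active = activation above the mean activation of all tested compounds plus 3 SD, cut at about 50% in these data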
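Test system: CHO-K1 cells with Gal4–hSF-1 LBD chimera plus Gal4-driven luciferase; Input: 4,000 cells/well; Compound: 10 µM only; Times: 20 h compound treatment, 37 °C; Measured by: steady-glow luciferase luminescence, read after 15 min reagent incubation; Measure: percent activation versus DMSO; Control set: DMSO and mock-transfected background; Replicates: one test per compound.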
CD11b adhes inh = inhibitors of CD11b/CD18 adhesion to fibrinogen, primary screen, K562 cells, luminescence; Integrin beta-2 (Homo sapiens) + Integrin alpha-M (Homo sapiens), P05107+P11215; ATPlite luminescence; Mn2+ added to activate the integrin; inhibition, % at 10 µM; actives 0.54% (n = 93,000); AID 1497, 2009;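 active = primary inhibition of 50% or more at 10 µM, then 40% or more on retest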
Target sequence (P05107 whole entry, looked up, other chains not shown): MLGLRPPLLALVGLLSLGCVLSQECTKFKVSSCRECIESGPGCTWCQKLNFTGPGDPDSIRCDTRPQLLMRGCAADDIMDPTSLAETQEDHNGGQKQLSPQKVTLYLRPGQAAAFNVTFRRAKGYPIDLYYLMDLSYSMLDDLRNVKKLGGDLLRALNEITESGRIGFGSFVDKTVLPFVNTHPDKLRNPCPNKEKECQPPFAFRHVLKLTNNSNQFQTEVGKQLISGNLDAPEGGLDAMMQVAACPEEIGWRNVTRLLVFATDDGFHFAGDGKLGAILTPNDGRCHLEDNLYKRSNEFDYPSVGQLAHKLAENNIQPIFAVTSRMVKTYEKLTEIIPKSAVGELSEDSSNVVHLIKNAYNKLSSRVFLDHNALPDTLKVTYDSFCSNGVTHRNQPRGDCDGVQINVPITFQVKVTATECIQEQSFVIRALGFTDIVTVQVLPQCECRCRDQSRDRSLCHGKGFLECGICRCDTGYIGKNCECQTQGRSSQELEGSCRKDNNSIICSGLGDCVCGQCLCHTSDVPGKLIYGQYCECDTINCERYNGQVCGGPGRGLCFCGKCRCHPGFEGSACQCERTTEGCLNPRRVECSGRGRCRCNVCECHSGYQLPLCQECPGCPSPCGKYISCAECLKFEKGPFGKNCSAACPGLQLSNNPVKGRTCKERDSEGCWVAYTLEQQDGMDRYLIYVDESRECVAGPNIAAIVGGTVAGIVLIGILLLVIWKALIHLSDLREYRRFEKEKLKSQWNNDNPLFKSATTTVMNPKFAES
CD11b adhes enh = enhancers of CD11b/CD18 adhesion to fibrinogen, primary screen, K562 cells, luminescence | ATPlite luminescence | activation, % at 10 µM | actives 0.07% (n = 93,000) | AID 1499, 2009;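 active = 10 µM primary screen giving 50% or more activity, confirmed by 40% or more on retest at that dose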
RORA act = activators of orphan receptor RORA, primary screen, cell-based, luminescence; actives 1.5% (n = 65,000); activation, % at 10 µM; Nuclear receptor ROR-alpha (Homo sapiens), P35398; CHO-K1 Gal4-RORA LBD luciferase reporter; percent increase over mock-subtracted basal signal;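 active = activation above the mean of all tested compounds plus 3 SD, cut at about 49% in these data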;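 also: 0% = DMSO-treated RORA cells and 100% = added signal equal to DMSO minus mock-transfected cells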
TNAP act DEA = human TNAP enzyme activators, primary screen, biochemical, luminescent, intermediate phosphate acceptor level; Alkaline phosphatase, tissue-nonspecific isozyme (Homo sapiens), P05186; purified TNAP, CDP-star luminescence, 100 mM DEA, 30 min; stronger effect = higher value; scale: 0 levamisole-inhibited, 1 vehicle-only enzyme; activation factor at 20 µM; 64,000 tested, under 10 active; AID 813, 2007;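 active = activation factor of at least 2 at 20 µM, relative to controls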
The depositor's hits bear a star; . = no result given. Sampled rows, rich in hits. Any-hit rate of the full collection: about 2.1%.

SMILES	MT1-MMP txn act	SF-1 act	CD11b adhes inh	CD11b adhes enh	RORA act	TNAP act DEA
CC1CCc2c(sc(NC(=O)c3noc4c3CCCC4)c2C(N)=O)C1 (centres undefined)	1.8	49.9*	.	.	100.8*	0.9
O=C(OC1CCCCC1)c1ccc2c(c1)C1C=CCC1C(C(=O)O)N2 (centres undefined)	.	23.3	-59.2	150.0*	17.4	0.9
Cc1ccc(C2/C(=C(/O)c3cnn(-c4ccccc4)c3C)C(=O)C(=O)N2CCN2CCOCC2)o1 (centres undefined)	1.2	54.5*	4.6	6.1	21.8	0.8
CCCc1c(C)c2ccc(OCC(C)=O)cc2oc1=O	1.5	20.8	7.2	-1.5	11.2	0.9
Cc1ccc(N2C(=O)c3ccc(N)cc3C2=O)cc1	1.9	47.4	-5.7	-2.6	55.3*	1
O=C(CSc1nnc(Cn2nnc3ccccc32)o1)N(Cc1ccc(F)cc1)c1ccccc1	1.1	-33.3	102.1*	-11.1	-71.3	0.9
N#C/C(=C(/O)c1ccco1)c1nc2ccccc2s1	.	.	52.2*	-8.5	.	.
O=C(Nc1ccc(N2CCCCC2)cc1)c1cncc(Br)c1	1.8	8.0	.	.	78.1*	0.9
O=C(c1ccco1)N1CCN(c2ncnc3c(-c4ccccc4)nsc23)CC1	1.2	5.0	-3.0	1.7	62.5*	1.1
Cc1ccc2nc(-c3cccc(N)c3)oc2c1	.	.	58.8*	-3.1	.	.
Cc1cc(Br)ccc1NC(=S)Nc1cccc([N+](=O)[O-])c1	.	.	98.7*	-10.0	.	.
O=C(Cc1ccc(Br)cc1)c1ccc(O)cc1O	1.5	83.6*	77.5*	-4.3	37.2	0.9
CCOc1ccc(-c2nnc(SCC(=O)N3CCOCC3)o2)cc1	1.4	24.9	-12.2	-3.5	51.6*	0.9
N#Cc1nc(COc2ccccc2Cl)oc1NCc1cccnc1	1.1	.	18.8	-2.1	.	.
NC(=O)c1ccsc1NC(=O)c1ccc(S(=O)(=O)N2CCCCC2)cc1	1.3	35.5	-10.0	0.3	77.6*	1
COC(=O)[C@@]1(Cc2ccccc2)[C@H]2c3cc(C(=O)N(C)C)n(Cc4cc(C)n(C)n4)c3C[C@H]2CN1C(=O)c1ccccc1	1	.	.	.	.	.
Cc1ccccc1OCc1nc2c3cnn(C)c3ncn2n1	1.7	37.3	-2.9	1.0	49.8*	0.7
O=C(Nc1nc2ccccc2n1CCN1CCCC1)c1ccc(Cl)cc1	1.5	55.4*	3.1	-0.9	99.4*	1
CC(C)OC(=O)CC(=O)CSc1nc2c(cc1C#N)CCCCC2	1.5	.	-10.5	3.7	.	.
O=C(NCCc1ccc(Cl)cc1)c1cnc2n(c1=O)CCS2	1.3	33.9	-42.7	3.6	34.8	1
O=C1CC(Nc2ccc(N3CCOCC3)cc2)C(=O)N1c1ccccc1 (centres undefined)	1.3	.	-4.8	-5.7	.	.
O=C(O)CCCCCCCCCC(=O)c1cccs1	0.9	.	15.6	1.1	.	.
Cc1ccc(NC(=O)/C(=C/c2cccs2)NC(=O)c2ccco2)c(C)c1	.	.	28.6	-2.4	.	.
CC(=O)c1ccc(-n2c(SCC(=O)c3c[nH]c4ccccc34)nc3ccccc3c2=O)cc1	.	.	-8.2	48.9	.	.
Cc1cc(C2=NNC(=NC3CC3)SC2)c(C)n1-c1ccccc1	.	.	97.8*	-4.9	.	.
SMILES	MT1-MMP txn act	SF-1 act	CD11b adhes inh	CD11b adhes enh	RORA act	TNAP act DEA
COCCn1c(SCCCC(=O)c2ccc(Br)cc2)nnc1-c1ccncc1	0.9	.	68.8*	-5.0	.	.
CCOC(=O)CC(=O)CSc1nc2c(cc1C#N)CCCCC2	1.5	59.4*	-7.0	2.3	19.0	1
CCn1c(C)c(C(C)=O)c(N2CCCC2)nc1=S	1.1	-12.4	1.1	-1.1	0.9	0.9
O=C(Nc1cc(Cl)ccc1Cl)C1CC(=O)N(c2ccc(Br)cc2)C1 (centres undefined)	1.2	.	-3.9	2.2	.	.
Cc1cccc(C(=O)Nc2cccc(-c3cnc4ccccc4n3)c2)c1	.	.	3.8	2.8	.	.
COc1cccc(-c2noc(-c3cccnc3)n2)c1	1.4	21.5	14.3	4.0	86.1*	0.9
Cc1cc(Cl)c(S(=O)(=O)N2CCN(c3ccc(F)cc3)CC2)cc1OCC(N)=O	1	21.4	3.3	-1.3	25.3	1
CCc1cc2c(=O)c(-c3cscn3)coc2cc1OC	1.5	38.6	2.6	-3.4	51.5*	0.9
CCc1nnc2c3cnn(-c4ccccc4)c3ncn12	1.6	0.8	.	-3.1	83.1*	0.7
CCCN1C(=O)/C(=C2\SC(N3CCCCC3)=NC2=O)c2ccccc21	1.6	81.3*	-18.9	-2.0	64.9*	0.8
COc1ccc(-c2csc(NCc3ccco3)n2)cc1C	1.5	80.0*	7.5	3.2	49.1*	1
COc1ccc(Cl)cc1N(CC(=O)Nc1ccc2c(c1)OCCO2)S(C)(=O)=O	1.2	-9.0	9.7	1.9	-9.7	0.9
O=C(C1COc2ccccc2O1)N1CCc2ccccc21 (centres undefined)	1.5	54.0*	8.9	0.0	30.2	1
CN=c1scc(C)n1/N=C/c1ccc(O)c(O)c1O	0.9	.	-0.5	15.2	.	.
Oc1[nH]c2ccccc2c1C=Nc1ccc2c(c1)OCO2	1.4	62.5*	.	.	84.2*	0.8
COc1ccc(NC2CC(=O)N(c3ccccc3)C2=O)cc1 (centres undefined)	1.4	56.9*	5.6	-1.0	31.6	0.8
CC(=O)c1c(N2CCCCC2)nc(=S)n(Cc2ccccc2)c1C	.	.	52.5*	2.2	.	1
O=C(COC(=O)c1ccccc1NC(=O)C1CC1)c1ccc2c(c1)OCCO2	.	.	28.4	3.3	.	.
Cc1ccccc1-c1noc(-c2cccs2)n1	1.4	53.1*	7.8	-1.5	39.4	0.9
COCCCN1CN(Cc2ccccc2)CNC1=S	.	.	-9.2	1.6	.	.
Cc1ccc(SCc2nc(-c3ccccc3)no2)cc1	1.2	5.1	17.0	5.7	2.9	0.8

Screening results (PubChem BioAssay)
